According to ChEMBL document CHEMBL1129540, “Synthesis and cytotoxicity of 1,2-disubstituted naphth[2,3-d]imidazole-4,9-diones and related compounds” (1996):

Tests used:
Assay type in all cases: functional
UACC-62 = assay: In vitro inhibitory activity against melanoma UACC-62 cancer cell line; settings: Homo sapiens
In short: (§1)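 Tested in the National Cancer Institute's in vitro disease-oriented tumor cell line screen. Dose-response curves were recorded for each cell line, and values are reported as log GI50, the compound concentration that inhibits cell growth by 50%.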

U-251 = assay: In vitro inhibitory activity against CNS U-251 cancer cell line; settings: Homo sapiens; in short: as §1
COLO 205 = assay: In vitro inhibitory activity against colon COLO-205 cancer cell line; settings: Homo sapiens; in short: as §1
IGROV-1 = assay: In vitro inhibitory activity against ovarain IGROV1 cancer cell line; settings: Homo sapiens; in short: as §1
ACHN = assay: In vitro inhibitory activity against renal ACHN cancer cell line; settings: Homo sapiens; in short: as §1
HCT-116 = assay: In vitro inhibitory activity against colon HCT116 cancer cell line; settings: Homo sapiens; in short: as §1
HOP-92 = assay: In vitro inhibitory activity against non small lung HOP-92 cancer cell line; settings: Homo sapiens; in short: as §1
HL-60 = assay: In vitro inhibitory activity against leukemia HL-60(TB) cancer cell line; settings: Homo sapiens
In short: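 Tested in the NCI in vitro disease-oriented human tumour cell line screen. Growth inhibition was read from dose-response curves and reported as log GI50, the compound concentration that inhibits cell growth by 50%.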

Malme-3M = assay: In vitro inhibitory activity against melanoma MALME-3M cancer cell line; settings: Homo sapiens; in short: as §1
[1] = In vitro inhibitory activity against small cell lung DMS 114 cancer cell line; settings: Homo sapiens, Cancer cell lines; in short: as §1
[2] = In vitro inhibitory activity against small cell lung DMS 273 cancer cell line; settings: Homo sapiens, Cancer cell lines; in short: as §1
OVCAR-3 = assay: In vitro inhibitory activity against ovarain OVCAR-3 cancer cell line; settings: Homo sapiens; in short: as §1
K562 = assay: In vitro inhibitory activity against leukemia K-562 cancer cell line; settings: Homo sapiens; in short: as §1
SF-539 = assay: In vitro inhibitory activity against CNS SF-539 cancer cell line; settings: Homo sapiens; in short: as §1
RXF 393 = assay: In vitro inhibitory activity against renal RXF-393 cancer cell line; settings: Homo sapiens; in short: as §1
NCI-H522 = assay: In vitro inhibitory activity against non small lung […]H522 cancer cell line; settings: Homo sapiens; in short: as §1
MDA-N = assay: In vitro inhibitory activity against breast MDA-N cancer cell line; settings: Homo sapiens; in short: as §1
MCF7 = assay: In vitro inhibitory activity against breast MCF-7 cancer cell line; settings: Homo sapiens; in short: as §1
PC-3 = assay: In vitro inhibitory activity against prostate PC-3 cancer cell line; settings: Homo sapiens; in short: as §1
DU-145 = assay: In vitro inhibitory activity against prostate DU-145 cancer cell line; settings: Homo sapiens; in short: as §1

O=C(Cc1ccccc1F)NC1=C(Cl)C(=O)c2ccccc2C1=O
GI50 (UACC-62): 0.331 µM | GI50 (U-251): 0.331 µM | GI50 (COLO 205): 1.91 µM | GI50 (IGROV-1): 0.676 µM | GI50 (ACHN): 0.479 µM | GI50 (HCT-116): 0.427 µM | GI50 (HOP-92): 1.1 µM | GI50 (HL-60): 0.282 µM | GI50 (Malme-3M): 1.7 µM | GI50 [1]: 0.174 µM | GI50 [2]: 1.29 µM | GI50 (OVCAR-3): 0.933 µM | GI50 (K562): 0.295 µM | GI50 (SF-539): 0.24 µM | GI50 (RXF 393): 0.166 µM | GI50 (NCI-H522): 0.214 µM

CC/N=C1/C(=O)c2ccccc2C(O)=C1NC(=O)c1cc(OC)cc(OC)c1
GI50 (UACC-62): 0.355 µM | GI50 (U-251): 0.525 µM | GI50 (COLO 205): 3.47 µM | GI50 (IGROV-1): 1.55 µM | GI50 (ACHN): 0.977 µM | GI50 (HCT-116): 0.417 µM | GI50 (HOP-92): 1.12 µM | GI50 (MDA-N): 0.12 µM | GI50 (HL-60): 0.407 µM | GI50 (MCF7): 0.372 µM | GI50 (Malme-3M): 0.776 µM | GI50 (PC-3): 0.38 µM | GI50 (OVCAR-3): 0.525 µM | GI50 (DU-145): 2.69 µM | GI50 (K562): 0.49 µM | GI50 (SF-539): 1.91 µM | GI50 (RXF 393): 0.324 µM | GI50 (NCI-H522): 0.372 µM

CCn1c(C)nc2c1C(=O)c1ccccc1C2=O
GI50 (UACC-62): 4.9 µM | GI50 (U-251): 1.91 µM | GI50 (COLO 205): 0.355 µM | GI50 (IGROV-1): 2.04 µM | GI50 (HCT-116): 1.23 µM | GI50 (HOP-92): 1.62 µM | GI50 (HL-60): 16.6 µM | GI50 (MCF7): 0.676 µM | GI50 (Malme-3M): 2.51 µM | GI50 [1]: 0.275 µM | GI50 [2]: 1.66 µM | GI50 (OVCAR-3): 0.0501 µM | GI50 (K562): 1.66 µM | GI50 (SF-539): 2.69 µM | GI50 (RXF 393): 27.5 µM | GI50 (NCI-H522): 0.24 µM
